Legend:
[1] = target: T1, Cannabinoid receptor 1 (Homo sapiens, UniProt P21554); assay: Inverse agonist activity at human recombinant CB1R expressed in CHO cells assessed as increase in forskolin-stimulated cAMP level; type: functional, cell-based
How it was run: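 Recombinant CB1R-CHO cells were incubated with test compound across a range of concentrations, plus forskolin and the phosphodiesterase inhibitor IBMX. Buffer was Earle's balanced salt solution with 5 mM MgCl₂, 10 mM HEPES pH 7.3 and 1 mg/mL BSA, for 30 min at room temperature, with cAMP read out.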

[2] = target: T1, Cannabinoid receptor 1; assay: Displacement of [3H]CP-55940 from human recombinant CB1R expressed in CHO cells; type: cell-based
How it was run: (§1)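 Radioligand competition used 0.5 nM [³H]CP55940 with recombinant human CB1R-CHO or CB2R-CHO membranes. Bound and free ligand were separated by filtration, and IC₅₀ came from nonlinear curve fitting.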

[3] = target: Cannabinoid receptor 2 (Homo sapiens, UniProt P34972); assay: Displacement of [3H]CP-55940 from human recombinant CB2R expressed in CHO cells; type: cell-based; how it was run: as §1
Cannabinoid receptor 2, sequence (P34972 whole entry): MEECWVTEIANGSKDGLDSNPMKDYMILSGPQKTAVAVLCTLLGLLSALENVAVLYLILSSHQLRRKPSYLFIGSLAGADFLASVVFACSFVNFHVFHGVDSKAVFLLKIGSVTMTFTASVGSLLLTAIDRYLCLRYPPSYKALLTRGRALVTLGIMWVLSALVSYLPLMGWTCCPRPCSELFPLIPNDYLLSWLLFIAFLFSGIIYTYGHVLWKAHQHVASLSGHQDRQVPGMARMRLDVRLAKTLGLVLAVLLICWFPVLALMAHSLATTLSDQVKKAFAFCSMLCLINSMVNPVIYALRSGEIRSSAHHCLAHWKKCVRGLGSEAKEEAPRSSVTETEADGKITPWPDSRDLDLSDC

T1 sequence (P21554 whole entry): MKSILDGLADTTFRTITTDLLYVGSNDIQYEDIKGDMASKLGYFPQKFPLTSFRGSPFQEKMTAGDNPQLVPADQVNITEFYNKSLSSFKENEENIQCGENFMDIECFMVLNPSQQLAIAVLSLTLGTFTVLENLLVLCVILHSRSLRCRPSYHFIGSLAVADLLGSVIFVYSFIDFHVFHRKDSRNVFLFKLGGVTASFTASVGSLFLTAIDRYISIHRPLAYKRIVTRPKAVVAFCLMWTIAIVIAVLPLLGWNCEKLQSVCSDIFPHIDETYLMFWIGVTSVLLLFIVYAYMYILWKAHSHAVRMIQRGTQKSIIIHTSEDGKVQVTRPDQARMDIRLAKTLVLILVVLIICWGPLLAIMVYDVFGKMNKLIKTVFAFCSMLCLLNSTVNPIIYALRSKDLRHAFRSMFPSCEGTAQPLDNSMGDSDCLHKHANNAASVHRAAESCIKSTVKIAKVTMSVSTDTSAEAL

Compound: CC1CN(S(=O)(=O)c2cccc3ccccc23)CCN1C(=O)C1CCCCC1 (stereo unspecified)
- EC50 [1]: 0.007 µM
- IC50 [2]: 0.31 µM

Compound: O=C(C1CC1)N1CCN(S(=O)(=O)c2ccc(Cl)cc2)CC1
- EC50 [1]: > 10 µM
- IC50 [2]: 3.5 µM

Compound: Cc1nnc(-c2cc(C(F)(F)F)cc(S(=O)(=O)N3CCN(C(=O)[C@@H]4C[C@H]4c4ccc(C(F)(F)F)cc4)CC3)c2)[nH]1
- IC50 [2]: 0.01 µM
- IC50 [3]: > 10 µM

Compound: O=C(C1CCCCC1)N1C2CC1CN(S(=O)(=O)c1cccc3ccccc13)C2
- EC50 [1]: 0.9 µM
- IC50 [2]: > 10 µM

Compound: O=C1CSC(c2cc(C(F)(F)F)cc(S(=O)(=O)N3CCN(C(=O)[C@@H]4C[C@H]4c4ccc(C(F)(F)F)cc4)CC3)c2)=N1
- IC50 [2]: 0.01 µM
- IC50 [3]: > 10 µM

Compound: O=C(C1CC1)N1CCN(S(=O)(=O)c2cc(Cl)ccc2Cl)CC1
- EC50 [1]: 0.09 µM
- IC50 [2]: 6.4 µM

Compound: O=C(C1CCCCC1)N1CCN(S(=O)(=O)c2cc(Cl)cc(Cl)c2)CC1
- EC50 [1]: 0.0005 µM
- IC50 [3]: > 10 µM

Compound: O=C([C@@H]1C[C@H]1c1ccc(C(F)(F)F)cc1)N1CCN(S(=O)(=O)c2cc(-n3cncn3)cc(C(F)(F)F)c2)CC1
- IC50 [2]: 0.007 µM
- IC50 [3]: > 10 µM

Compound: C[C@@H]1CN(S(=O)(=O)c2cccc3ccccc23)C[C@H](C)N1C(=O)C1CCCCC1
- EC50 [1]: 0.008 µM
- IC50 [2]: 2.8 µM

Compound: O=C([C@@H]1C[C@H]1c1ccc(C(F)(F)F)cc1)N1CCN(S(=O)(=O)c2cc(O)cc(C(F)(F)F)c2)CC1
- IC50 [2]: 0.006 µM

Compound: CC(C)(O)c1cc(C(F)(F)F)cc(S(=O)(=O)N2CCN(C(=O)[C@@H]3C[C@H]3c3ccc(C(F)(F)F)cc3)CC2)c1
- IC50 [2]: 0.008 µM
- IC50 [3]: > 10 µM

Compound: COC(=O)c1cc(C(F)(F)F)cc(S(=O)(=O)N2CCN(C(=O)Cc3ccc(C(F)(F)F)cc3)CC2)c1
- EC50 [1]: 0.001 µM
- IC50 [2]: 0.005 µM
- IC50 [3]: > 10 µM

Compound: CC(C(=O)N1CCN(S(=O)(=O)c2cc(Cl)cc(Cl)c2)CC1)c1ccc(C(F)(F)F)cc1 (stereo in doubt; 20b)
- EC50 [1]: 0.011 µM
- IC50 [2]: 0.4 µM

Compound: Cc1cc(C)cc(S(=O)(=O)N2CCN(C(=O)C3CCCCC3)CC2)c1
- EC50 [1]: 0.0011 µM
- IC50 [2]: 0.4 µM
- IC50 [3]: > 10 µM

Compound: CC1CN(C(=O)C2CCCCC2)CCN1S(=O)(=O)c1cccc2ccccc12 (stereo unspecified)
- EC50 [1]: 0.18 µM
- IC50 [2]: 4.7 µM

Compound: O=C(C1CCCCC1)N1CCN(S(=O)(=O)c2cc(C(F)(F)F)cc(C(F)(F)F)c2)CC1
- EC50 [1]: 0.001 µM
- IC50 [3]: > 10 µM

Compound: O=C([C@@H]1C[C@H]1c1ccc(C(F)(F)F)cc1)N1CCN(S(=O)(=O)c2cc(-c3cn[nH]c3)cc(C(F)(F)F)c2)CC1
- IC50 [2]: 0.009 µM
- IC50 [3]: > 10 µM

Compound: CN(C)C(=O)Oc1cc(C(F)(F)F)cc(S(=O)(=O)N2CCN(C(=O)[C@@H]3C[C@H]3c3ccc(C(F)(F)F)cc3)CC2)c1
- IC50 [2]: 0.002 µM

Compound: CC(C)(C(=O)N1CCN(S(=O)(=O)c2cc(Cl)cc(Cl)c2)CC1)c1ccccc1
- EC50 [1]: 0.0028 µM
- IC50 [2]: 0.23 µM

Compound: O=C(C1CC1)N1CCN(S(=O)(=O)c2cc(Cl)c(Cl)cc2Cl)CC1
- EC50 [1]: 1.5 µM
- IC50 [2]: 9.7 µM

Compound: O=C(Cc1cccc(C(F)(F)F)c1)N1CCN(S(=O)(=O)c2cc(Cl)cc(Cl)c2)CC1
- EC50 [1]: 0.0046 µM
- IC50 [2]: 0.15 µM

Compound: CC(C)(C)C(=O)Oc1cc(C(F)(F)F)cc(S(=O)(=O)N2CCN(C(=O)[C@@H]3C[C@H]3c3ccc(C(F)(F)F)cc3)CC2)c1
- IC50 [2]: 0.008 µM

Compound: Nc1nnc(-c2cc(C(F)(F)F)cc(S(=O)(=O)N3CCN(C(=O)[C@@H]4C[C@H]4c4ccc(C(F)(F)F)cc4)CC3)c2)o1
- IC50 [2]: 0.4 µM
- IC50 [3]: > 10 µM

Compound: O=C([C@@H]1C[C@H]1c1ccc(C(F)(F)F)cc1)N1CCN(S(=O)(=O)c2cc(-c3n[nH]c(=O)o3)cc(C(F)(F)F)c2)CC1
- IC50 [2]: 0.1 µM
- IC50 [3]: > 10 µM

Compound: CC(C(=O)N1CCN(S(=O)(=O)c2cc(Cl)cc(Cl)c2)CC1)c1ccc(C(F)(F)F)cc1 (stereo in doubt; 20a)
- EC50 [1]: 0.0015 µM
- IC50 [2]: 0.02 µM

Compound: CC1(C)CN(S(=O)(=O)c2cccc3ccccc23)CCN1C(=O)C1CCCCC1
- EC50 [1]: 0.0006 µM
- IC50 [2]: 0.7 µM

Compound: O=C(Cc1ccc(C(F)(F)F)cc1)N1CCN(S(=O)(=O)c2cc(C(F)(F)F)cc(C(F)(F)F)c2)C1
- EC50 [1]: > 10 µM
- IC50 [2]: > 10 µM

Compound: O=C([C@@H]1C[C@H]1c1ccc(C(F)(F)F)cc1)N1CCN(S(=O)(=O)c2cc(-c3noc(=O)[nH]3)cc(C(F)(F)F)c2)CC1
- IC50 [2]: 0.2 µM
- IC50 [3]: > 10 µM

Compound: O=C(C1CC1)N1CCN(S(=O)(=O)c2c(Cl)cccc2Cl)CC1
- EC50 [1]: 1.5 µM
- IC50 [2]: 9.7 µM

Compound: Cc1[nH]ncc1-c1cc(C(F)(F)F)cc(S(=O)(=O)N2CCN(C(=O)[C@@H]3C[C@H]3c3ccc(C(F)(F)F)cc3)CC2)c1
- IC50 [2]: 0.02 µM
- IC50 [3]: > 10 µM

Compound: O=C(C1CC1)N1CCN(S(=O)(=O)c2c(Cl)cc(Cl)cc2Cl)CC1
- EC50 [1]: 1.5 µM
- IC50 [2]: 9.7 µM
